# Bioassay records from PubChem BioAssay.
# In the library only some 1.8% were active in any assay of this set; here they are far more common.
# CHRM4 PAM = positive allosteric modulators of human muscarinic M4 receptor; CHO-K1 hM4/Gqi5, Fluo-8 calcium fluorescence, ACh EC20; 0% = ACh EC20, 100% = maximal ACh; activation, % at 3 µM; 0.4% of 360,000 active;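 active = activation above its plate's cutoff, the mean activation of sample wells plus 3 SD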
# Target sequence (P08173 whole entry, looked up): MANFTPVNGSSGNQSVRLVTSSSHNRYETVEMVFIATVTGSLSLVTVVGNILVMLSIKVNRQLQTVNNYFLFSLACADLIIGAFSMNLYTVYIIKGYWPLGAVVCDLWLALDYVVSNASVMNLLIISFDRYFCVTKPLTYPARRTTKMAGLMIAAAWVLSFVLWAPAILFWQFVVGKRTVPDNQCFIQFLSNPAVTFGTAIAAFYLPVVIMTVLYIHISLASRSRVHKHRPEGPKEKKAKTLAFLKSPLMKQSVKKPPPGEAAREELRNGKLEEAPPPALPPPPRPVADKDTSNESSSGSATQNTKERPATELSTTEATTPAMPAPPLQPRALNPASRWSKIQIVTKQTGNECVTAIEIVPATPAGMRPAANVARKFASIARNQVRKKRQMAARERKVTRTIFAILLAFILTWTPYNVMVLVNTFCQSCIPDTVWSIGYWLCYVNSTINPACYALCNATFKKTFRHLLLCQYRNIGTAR
# CHRM5 PAM = potentiates acetylcholine response at human M5 receptor. 0.3% of 360,000 active. AID 624038. P08912. CHO-K1 hM5, Fluo-8 calcium, ACh EC20 PAM; 0% = ACh EC20, 100% = ACh EC100. activation, % at 3 µM;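 active = activation above the run cutoff, the mean activation of all test compounds plus 3 SD, cut at about 18% in these data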
#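 Measured by: Fluo-8 calcium fluorescence; material: human M5 receptor in CHO-K1 cells; schedule: Post-acetylcholine fluorescence recording 140 s; benchmarks: low control EC20 acetylcholine (0%), high control EC100 acetylcholine (100%); read-out: Max/basal fluorescence ratio as % of EC20–EC100 ACh window; compound: single dose, 3 µM nominal final test concentration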
# M5 ag = CHRM5 agonism in calcium assay. P08912. CHO-K1 hM5 cells, Fluo-8 calcium fluorescence; 0% DMSO wells, 100% maximal acetylcholine response. activation, % at 3 µM. 0.19% of 360,000 active;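 active = activation above the run's mean over test compounds plus 3 SD, cut at about 23% in these data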;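 also: signal is peak over basal fluorescence ratio across the kinetic read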
# CHRM5 antagonist = blocks acetylcholine activation of human M5 receptor; inhibition, % at 3 µM; 0.59% of 360,000 active; P08912; AID 624040; CHO-hM5 cells, Fluo-8 calcium fluorescence, ACh EC80;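 active = inhibition above a per-plate cutoff, the mean of that plate's test compounds plus 3 SD, cut at about 27% in these data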;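 also: 0% = acetylcholine EC80 with DMSO and 100% = DMSO without agonist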
# CHRM4 antagonist = CHRM4 antagonism in calcium assay | P08173 | CHO-hM4 cells, ACh EC80, Fluo-8 calcium fluorescence | inhibition, % at 3 µM | 0.73% of 360,000 active | AID 624125;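 active = inhibition above its plate's cutoff, the mean inhibition of sample wells plus 3 SD, cut at about 27% in these data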;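 also: 0% = acetylcholine EC80 with DMSO and 100% = DMSO without agonist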
# CHRM4 agonist = CHRM4 agonism in calcium assay; 0.14% of 360,000 active; activation, % at 3 µM; CHO-K1 hM4/Gqi5, Fluo-8 calcium fluorescence; vehicle 0%, full acetylcholine response 100%; AID 624127;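 active = activation above the run mean over all test wells plus 3 SD, cut at about 32% in these data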;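 also: peak over basal fluorescence ratio per well then scaled between controls; 0% = DMSO wells and 100% = acetylcholine at EC100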
# The depositor's hits bear a star.
SMILES,CHRM4 PAM,CHRM5 PAM,M5 ag,CHRM5 antagonist,CHRM4 antagonist,CHRM4 agonist
CCCCCCCCN1C(=O)[C@H](CC(=O)NCc2ccc(C)o2)C[C@@]2(C(=O)OC)CCCCC=C12,12,-3,-4,-2,-23,-1
CC(=O)Nc1ccc(C(=O)CSc2nnnn2C2CCCC2)cc1,3,4,0,-3,-16,3
COc1ccccc1NS(=O)(=O)c1cccc(NC(=O)Nc2cccc(Cl)c2)c1,-15,-19,5,59*,47*,18
COc1ccc(C(=O)NC(=S)NNC(=O)c2ccccc2O)cc1,4,5,-4,1,-11,2
COC(=O)c1cc(C(=O)c2cccc(Cl)c2Cl)cn1C,-6,-6,-4,7,16,-1
CC(CN(C)C)CN1c2ccccc2CCc2ccccc21 (stereo not given),-19,-19,0,99*,87*,6
CCN1C(=O)[C@@H]2Cc3c([nH]c4ccccc34)C(c3ccc(OC)cc3)N2C1=S (stereo not given in full),-17,-18,-1,29*,34*,18
COc1cc(/C=C2/SC(=S)NC2=O)ccc1OS(=O)(=O)c1ccc(C)cc1,-13,-17,5,36*,11,10
O=C1CC(=C(c2ccccc2)c2ccccc2)C(=O)N1CCCCN1CCN(c2cccc(Cl)c2)CC1,-20,-18,-8,11,40*,-2
Cc1ccc(S(=O)(=O)N2CCCC2c2nc3ccccc3s2)cc1 (stereo not given),8,18*,-8,-4,5,0
COc1ccc(-c2nc(CS(=O)(=O)CC(=O)NCc3ccc4c(c3)OCO4)c(C)o2)cc1,12,26*,-2,-27,-11,0
NC(=O)[C@@H]1CCOc2c(I)cc([N+](=O)[O-])cc2C(=O)N[C@@H](CO)C(=O)NCC(=O)N1,13,21*,2,0,-4,0
CCCCc1c(-c2ccccc2OC)ncn1CCc1ccccc1Cl,-9,-19,4,19,5,16
CC(=O)c1ccc(N2CCN(C(=O)[C@H](C)NC(=O)c3ccccc3Cl)CC2)cc1,-6,-1,-1,7,6,1
CC(C)NC(=O)C1C(c2ccccc2)=Nc2ccccc2N1C(=O)c1cc(Cl)cc(Cl)c1 (stereo not given),5,4,-5,-14,-5,1
S=c1[nH]nc(Cc2ccccc2)n1Cc1ccco1,-15,-22,-6,33*,68*,0
COc1ccccc1C(=O)N(CCC1CCCN1C)c1nc2ccccc2s1 (stereo not given),-25,-19,-10,27*,11,20
CCCCCn1c(CNC(=O)CCC)nc2ccccc21,8,-4,-1,-2,-8,1
CCCCCCCCCCCCCCCC[n+]1ccc(C(N)=O)cc1,-21,-13,-3,14,12,1
CC(=O)c1c(O)c(C)c(O)c2c1OC1=CC(=O)C(C(C)=O)C(=O)[C@@]12C (stereo not given in full),0,10,-3,-7,-15,2
Cc1cc(C)c2c(N)c(C(=O)c3ccccc3)sc2n1,56*,5,-3,-10,33*,26
CC1CCCC(C)N1CCCNC(=O)c1csc2c1CCCCC2 (stereo not given),-7,-4,-8,-1,-6,1
CCCC(C)C(=O)Nc1ncc(S(=O)(=O)c2ccc([N+](=O)[O-])cc2)s1 (stereo not given),-7,-4,49*,10,11,67*
Cc1nc2ccc(NC(=O)c3cc(S(=O)(=O)N(C)c4ccccc4)ccc3Cl)cc2s1,-21,-16,12,29*,7,20
C=CCc1cc(C=Nc2ccc(N3CCOCC3)cc2)cc(OCC)c1O,-4,-8,0,9,12,4
O=C(CSc1nnnn1C1CC2CCC1C2)Nc1ccnc2ccccc12 (stereo not given),-16,-16,10,32*,25,15
NC(=O)C1CCN(Cc2ccc(OCc3ccccc3)cc2)CC1,-15,-2,-13,8,21,1
